In ChEMBL document CHEMBL1914406, “Inhibitory effect of novel 5-O-acyl juglones on mammalian DNA polymerase activity, cancer cell growth and inflammatory response” (Bioorg Med Chem, 2011) one finds Activity, CC50 and inhibition data, which are given here for five molecules.

The structures appear in SMILES notation. Calls of active or inactive are those of the source. The calls are words filed in the database; no cut-off is given here.

In the first series the test system is HCT-116. Description: Cytotoxicity against human HCT116 cells by WST-1 assay. Format: functional, cell-based.
Details: not given
The procedure, abridged:
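HCT116 colon carcinoma cells (ATCC) grown in McCoy's 5A with 10% FBS, penicillin and streptomycin, 37 °C, 5% CO2. Plated at 1 × 10⁴ cells/well together with compound, which was diluted from a 10 mM DMSO stock into medium (final 0.5% DMSO). Incubated 24 h. Viability read by WST-1, expressed relative to untreated cells.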
Take `CCC(=O)O` [PROPIONIC ACID]: the result was inactive.

On to `CCCCCCCCCCCCCCCCCC(=O)O` [STEARIC ACID], for which the result was inactive.

Turning to `CCCCCCCC/C=C\CCCCCCCC(=O)O` [OLEIC ACID], the result was inactive.

Regarding `CCCCCCCCCCCC(=O)O` [DODECANOATE], the outcome was inactive.

For the next series, the system named is RAW264.7. Description: Antiinflammatory activity in mouse RAW264.7 cells assessed as inhibition of LPS-induced TNFalpha secretion at 5 uM treated 30 mins before LPS challenge measured after 24 hrs by ELISA. Format: functional, cell-based.
Details: not given
The procedure, abridged: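 RAW264.7 cells in MEM with 4.5 g/L glucose, 10% FCS, 5 mM L-glutamine, at 37 °C in 5% CO2. Seeded at 5 × 10⁴ cells/well and grown 24 h. Compound (final 1 and 5 µM) given 30 min before 100 ng/mL LPS. After 24 h, TNF-α in the medium measured by ELISA, relative to the no-compound value (100%). Mean ± SE, n = 4.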
A general note: ELISA stands for enzyme-linked immunosorbent assay.
`CCC(=O)O` [PROPIONIC ACID]: the result was inactive.

As for `CCCCCCCCCCCCCCCCCC(=O)O` [STEARIC ACID], the result was inactive.

With `CCCCCCCC/C=C\CCCCCCCC(=O)O` [OLEIC ACID], the outcome was inactive.

For the molecule `CCCCCCCCCCCC(=O)O` [DODECANOATE], the result was inactive.

Another series relates to RAW264.7. Description: Cytotoxicity against mouse RAW264.7 cells at 5 uM. It counts as cell-based. Conditions: raw264.7, 5 µM.
With `CCC(=O)O` [PROPIONIC ACID], the Activity entry is on record as “Non-toxic”.

Consider `CCCCCCCCCCCCCCCCCC(=O)O` [STEARIC ACID], for which the Activity result was “Non-toxic”.

In the case of `CCCCCCCC/C=C\CCCCCCCC(=O)O` [OLEIC ACID], the Activity result is “Non-toxic”.

With `CCCCCCCCCCCC(=O)O` [DODECANOATE], the Activity entry is on record as “Non-toxic”.

Tested on in a further series: not listed separately
Description: Cytotoxicity against mouse RAW264.7 cells. Format: cell-based. As to conditions: read-out: LD50 (the source's name).
In the case of `CCC(=O)O` [PROPIONIC ACID], the CC50 was greater than 10 µM.

Take `CCCCCCCCCCCCCCCCCC(=O)O` [STEARIC ACID]: the CC50 is greater than 10 µM.

For `CCCCCCCC/C=C\CCCCCCCC(=O)O` [OLEIC ACID], the CC50 was greater than 10 µM.

For `CCCCCCCCCCCC(=O)O` [DODECANOATE], the CC50 is greater than 10 µM.

Another series relates to Mus musculus. Description: Antiinflammatory activity in mouse assessed as inhibition of TPA-induced mouse ear edema at 500 ug/ear administered 30 mins before TPA challenge measured after 7 hrs relative to untreated control. Format: functional, organism-based.
Details: not given
The procedure, abridged: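 Compound (500 µg) applied to one mouse ear; 30 min later TPA (0.5 µg) applied to both ears. Edema scored after 7 h and expressed as percentage of edema. Mean ± SE, n = 6.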
`CCC(=O)O` [PROPIONIC ACID]: the result was inactive.

With `CCCCCCCCCCCCCCCCCC(=O)O` [STEARIC ACID], the result was inactive.

For `CCCCCCCC/C=C\CCCCCCCC(=O)O` [OLEIC ACID], the result was inactive.

On to `CCCCCCCCCCCC(=O)O` [DODECANOATE], for which the outcome was inactive.

Another series addresses T1, DNA polymerase lambda (Homo sapiens) (UniProt Q9UGP5).
T1 sequence (whole entry): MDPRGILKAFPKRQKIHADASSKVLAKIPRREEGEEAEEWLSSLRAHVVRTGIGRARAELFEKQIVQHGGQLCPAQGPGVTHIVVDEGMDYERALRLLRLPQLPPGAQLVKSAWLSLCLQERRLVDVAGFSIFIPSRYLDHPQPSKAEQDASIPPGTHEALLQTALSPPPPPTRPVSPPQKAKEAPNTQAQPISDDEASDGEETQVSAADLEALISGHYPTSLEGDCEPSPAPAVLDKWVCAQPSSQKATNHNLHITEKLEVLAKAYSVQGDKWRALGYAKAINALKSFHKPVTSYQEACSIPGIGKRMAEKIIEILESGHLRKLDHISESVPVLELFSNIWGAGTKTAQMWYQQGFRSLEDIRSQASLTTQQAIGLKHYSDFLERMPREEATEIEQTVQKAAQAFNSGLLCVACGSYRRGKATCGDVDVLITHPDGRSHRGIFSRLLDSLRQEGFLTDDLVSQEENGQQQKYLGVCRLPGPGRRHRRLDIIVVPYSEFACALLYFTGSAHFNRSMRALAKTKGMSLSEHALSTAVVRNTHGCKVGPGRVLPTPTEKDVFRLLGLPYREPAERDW
The experiment in a line: Inhibition of recombinant His-tagged human DNA polymerase lambda using poly(dA)/oligo(dT)18 (A/T = 2/1) and dTTP as the DNA template-primer and nucleotide substrate at 10 uM after 60 mins.
Details: not given
In short, it runs like this: (§1)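 Compound in DMSO, sonicated 30 s. Premixed 0 °C, 10 min with enzyme (0.05 units) in 50 mM Tris-HCl pH 7.5, 1 mM DTT, 50% glycerol, 0.1 mM EDTA, then added to standard reaction mixture. Template-primers: poly(dA)/oligo(dT)18 (2/1) for pols, oligo(dT)18 for TdT, poly(rA)/oligo(dT)18 for HIV-1 RT, with [3H]dTTP. 60 min at 37 °C (Taq 74 °C). Activity relative to no-inhibitor control; mean ± SE of three experiments.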
For `CCC(=O)O` [PROPIONIC ACID], the inhibition result is “inactive”.

With `CCCCCCCCCCCCCCCCCC(=O)O` [STEARIC ACID], the inhibition result is “inactive”.

Consider `CCCCCCCC/C=C\CCCCCCCC(=O)O` [OLEIC ACID], for which the inhibition entry was “inactive”.

Consider `CCCCCCCCCCCC(=O)O` [DODECANOATE], for which the inhibition entry is “inactive”.

The species entered for a further series is Bos taurus. Description: Inhibition of calf DNA polymerase alpha using poly(dA)/oligo(dT)18 (A/T = 2/1) and dTTP as the DNA template-primer and nucleotide substrate at 10 uM after 60 mins.
Details: not given
The procedure, abridged:
as §1
Take `CCC(=O)O` [PROPIONIC ACID]: the inhibition result is “inactive”.

On to `CCCCCCCCCCCCCCCCCC(=O)O` [STEARIC ACID], for which the inhibition entry is “inactive”.

For `CCCCCCCC/C=C\CCCCCCCC(=O)O` [OLEIC ACID], the inhibition result was “inactive”.

`CCCCCCCCCCCC(=O)O` [DODECANOATE]: the inhibition result is “inactive”.

The species entered for a further series is Homo sapiens. The experiment in a line: Inhibition of histidine-tagged human DNA polymerase gamma using poly(dA)/oligo(dT)18 (A/T = 2/1) and dTTP as the DNA template-primer and nucleotide substrate at 10 uM after 60 mins.
Details: not given
The procedure, abridged:
as §1
As to `CCC(=O)O` [PROPIONIC ACID], the inhibition entry is “inactive”.

For `CC1=CC(=O)c2ccccc2C1=O`, the inhibition result was “Active”.

With `CCCCCCCCCCCCCCCCCC(=O)O` [STEARIC ACID], the inhibition entry was “inactive”.

As to `CCCCCCCC/C=C\CCCCCCCC(=O)O` [OLEIC ACID], the inhibition result was “inactive”.

Turning to `CCCCCCCCCCCC(=O)O` [DODECANOATE], the inhibition result was “inactive”.

The target of the next series is T2, DNA polymerase kappa (Homo sapiens) (UniProt Q9UBT6).
T2 sequence (whole entry): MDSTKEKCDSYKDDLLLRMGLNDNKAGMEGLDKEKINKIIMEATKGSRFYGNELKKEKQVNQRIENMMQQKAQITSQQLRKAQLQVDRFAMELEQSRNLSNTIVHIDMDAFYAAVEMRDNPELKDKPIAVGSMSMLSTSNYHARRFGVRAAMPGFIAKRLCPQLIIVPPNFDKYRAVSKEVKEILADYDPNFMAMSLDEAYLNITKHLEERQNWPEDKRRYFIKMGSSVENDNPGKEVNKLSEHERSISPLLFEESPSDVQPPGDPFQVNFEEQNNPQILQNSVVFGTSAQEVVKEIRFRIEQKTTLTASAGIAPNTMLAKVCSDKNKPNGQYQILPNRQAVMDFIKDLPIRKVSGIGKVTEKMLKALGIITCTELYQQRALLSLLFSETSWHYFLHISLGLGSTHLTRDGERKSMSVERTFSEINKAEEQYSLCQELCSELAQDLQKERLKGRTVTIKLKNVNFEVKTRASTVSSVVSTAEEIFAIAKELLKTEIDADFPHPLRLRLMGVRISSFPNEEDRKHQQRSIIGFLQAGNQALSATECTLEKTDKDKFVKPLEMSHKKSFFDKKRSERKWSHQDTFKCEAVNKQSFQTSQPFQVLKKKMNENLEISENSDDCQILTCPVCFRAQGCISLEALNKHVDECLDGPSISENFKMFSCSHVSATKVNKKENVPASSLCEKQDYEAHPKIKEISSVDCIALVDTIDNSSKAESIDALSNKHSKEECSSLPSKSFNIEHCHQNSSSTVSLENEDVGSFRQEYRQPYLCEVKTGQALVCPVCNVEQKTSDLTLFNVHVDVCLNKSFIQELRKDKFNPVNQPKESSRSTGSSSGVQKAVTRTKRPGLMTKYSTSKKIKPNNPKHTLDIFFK
The experiment in a line: Inhibition of C-terminal His6-tagged human DNA polymerase kappa (amino acids 1 to 560) using poly(dA)/oligo(dT)18 (A/T = 2/1) and dTTP as the DNA template-primer and nucleotide substrate at 10 uM after 60 mins.
Details: not given
`CCC(=O)O` [PROPIONIC ACID]: the inhibition entry is “inactive”.

Consider `CCCCCCCCCCCCCCCCCC(=O)O` [STEARIC ACID], for which the inhibition entry was “inactive”.

Turning to `CCCCCCCC/C=C\CCCCCCCC(=O)O` [OLEIC ACID], the inhibition result is “inactive”.

As for `CCCCCCCCCCCC(=O)O` [DODECANOATE], the inhibition entry was “inactive”.

The species entered for a further series is Bos taurus. Description: Inhibition of calf DNA polymerase alpha using bovine deoxyribonuclease 1-treated DNA and dNTP as the DNA template-primer and nucleotide substrate at 10 uM after 60 mins.
Details: not given
Take `CCC(=O)O` [PROPIONIC ACID]: the inhibition result is “inactive”.

For the molecule `CCCCCCCCCCCCCCCCCC(=O)O` [STEARIC ACID], the inhibition result was “inactive”.

Regarding `CCCCCCCC/C=C\CCCCCCCC(=O)O` [OLEIC ACID], the inhibition entry was “inactive”.

As to `CCCCCCCCCCCC(=O)O` [DODECANOATE], the inhibition entry is “inactive”.

The species named for a further series is Homo sapiens. The experiment in a line: Inhibition of histidine-tagged human DNA polymerase gamma using bovine deoxyribonuclease 1-treated DNA and dNTP as the DNA template-primer and nucleotide substrate at 10 uM after 60 mins.
Details: not given
For the molecule `CCC(=O)O` [PROPIONIC ACID], the inhibition result was “inactive”.

As to `CC1=CC(=O)c2ccccc2C1=O`, the inhibition entry is “Active”.

Regarding `CCCCCCCCCCCCCCCCCC(=O)O` [STEARIC ACID], the inhibition entry is “inactive”.

In the case of `CCCCCCCC/C=C\CCCCCCCC(=O)O` [OLEIC ACID], the inhibition entry was “inactive”.

With `CCCCCCCCCCCC(=O)O` [DODECANOATE], the inhibition result was “inactive”.

Another series concerns the target T2, DNA polymerase kappa (Homo sapiens). Description: Inhibition of C-terminal His6-tagged human DNA polymerase kappa (amino acids 1 to 560) using bovine deoxyribonuclease 1-treated DNA and dNTP as the DNA template-primer and nucleotide substrate at 10 uM after 60 mins.
Details: not given
On to `CCC(=O)O` [PROPIONIC ACID], for which the inhibition entry is “inactive”.

Take `CCCCCCCCCCCCCCCCCC(=O)O` [STEARIC ACID]: the inhibition result is “inactive”.

Regarding `CCCCCCCC/C=C\CCCCCCCC(=O)O` [OLEIC ACID], the inhibition result is “inactive”.

Take `CCCCCCCCCCCC(=O)O` [DODECANOATE]: the inhibition entry is “inactive”.

The target in a further series is T1, DNA polymerase lambda (Homo sapiens). The experiment in a line: Inhibition of recombinant His-tagged human DNA polymerase lambda using bovine deoxyribonuclease 1-treated DNA and dNTP as the DNA template-primer and nucleotide substrate at 10 uM after 60 mins.
Details: not given
Turning to `CCC(=O)O` [PROPIONIC ACID], the inhibition entry was “inactive”.

As for `CCCCCCCCCCCCCCCCCC(=O)O` [STEARIC ACID], the inhibition entry was “inactive”.

With `CCCCCCCC/C=C\CCCCCCCC(=O)O` [OLEIC ACID], the inhibition result is “inactive”.

Consider `CCCCCCCCCCCC(=O)O` [DODECANOATE], for which the inhibition entry is “inactive”.
